Measurements published in ChEMBL document CHEMBL3098013, “Novel pyrazole integrated 1,3,4-oxadiazoles: synthesis, characterization and antimicrobial evaluation” (2014).
Converted amounts (≈) assume the structure as drawn.

How the values were obtained:
Format in all cases: functional
[1] = system: Aspergillus flavus; experiment: Antimicrobial activity against Aspergillus flavus MTCC 873 at 100 ug/ml after 48 hrs by disc diffusion method; details: for zone of inhibition at 100 µg/mL: MTCC 873, 48 h, read-out: DIZ
Outline: (§1)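 Agar diffusion read-out is the diameter of the inhibition zone in mm. Each test was run in six replicates and reported as mean ± standard deviation, taken from at least three determinations.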

[2] = system: Klebsiella pneumoniae; experiment: Antimicrobial activity against Klebsiella pneumoniae MTCC 3384 after 24 hrs by microdilution method; details: MTCC 3384, 24 h
Outline: (§2)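 The minimal inhibitory concentration was determined by dilution, alongside minimal bactericidal concentration for bacterial strains and minimal fungicidal concentration for fungal strains. Tests were run in six replicates, and the value is the mean of at least three determinations.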

[3] = system: Fusarium oxysporum; experiment: Antimicrobial activity against Fusarium oxysporum MTCC 284 at 50 ug/ml after 48 hrs by disc diffusion method; details: for zone of inhibition at 50 µg/mL: MTCC 284, 48 h, read-out: DIZ; outline: as §1
[4] = system: Staphylococcus aureus; experiment: Antimicrobial activity against Staphylococcus aureus MTCC 96 at 50 ug/ml after 24 hrs by disc diffusion method; details: MTCC 96, 24 h, read-out: DIZ; outline: as §1
[5] = system: Fusarium verticillioides; experiment: Antimicrobial activity against Fusarium moniliforme MTCC 156 after 48 hrs by microdilution method; outline: as §2
[6] = system: Bacillus cereus; experiment: Antimicrobial activity against Bacillus cereus MTCC 8372 at 50 ug/ml after 24 hrs by disc diffusion method; details: MTCC 8372, 24 h, read-out: DIZ; outline: as §1
[7] = system: Staphylococcus aureus; experiment: Antimicrobial activity against Staphylococcus aureus MTCC 96 at 100 ug/ml after 24 hrs by disc diffusion method; details: MTCC 96, 24 h, read-out: DIZ; outline: as §1
[8] = system: Aspergillus flavus; experiment: Antimicrobial activity against Aspergillus flavus MTCC 873 at 50 ug/ml after 48 hrs by disc diffusion method; details: for zone of inhibition at 50 µg/mL: MTCC 873, 48 h, read-out: DIZ; outline: as §1
[9] = system: Fusarium verticillioides; experiment: Antimicrobial activity against Fusarium moniliforme MTCC 156 at 100 ug/ml after 48 hrs by disc diffusion method; details: for zone of inhibition at 100 µg/mL: MTCC 156, 48 h, read-out: DIZ; outline: as §1
[10] = system: Escherichia coli; experiment: Antimicrobial activity against Escherichia coli MTCC 724 after 24 hrs by microdilution method; details: MTCC 724, 24 h; outline: as §2
[11] = system: Aspergillus flavus; experiment: Antimicrobial activity against Aspergillus flavus MTCC 873 after 48 hrs by microdilution method; outline: as §2
[12] = system: Klebsiella pneumoniae; experiment: Antimicrobial activity against Klebsiella pneumoniae MTCC 3384 at 50 ug/ml after 24 hrs by disc diffusion method; details: MTCC 3384, 24 h, read-out: DIZ; outline: as §1
[13] = system: Staphylococcus aureus; experiment: Antimicrobial activity against Staphylococcus aureus MTCC 96 after 24 hrs by microdilution method; details: MTCC 96, 24 h; outline: as §2
[14] = system: Escherichia coli; experiment: Antimicrobial activity against Escherichia coli MTCC 724 at 50 ug/ml after 24 hrs by disc diffusion method; details: MTCC 724, 24 h, read-out: DIZ; outline: as §1
[15] = system: Fusarium verticillioides; experiment: Antimicrobial activity against Fusarium moniliforme MTCC 156 at 50 ug/ml after 48 hrs by disc diffusion method; details: for zone of inhibition at 50 µg/mL: MTCC 156, 48 h, read-out: DIZ; outline: as §1
[16] = system: Aspergillus niger; experiment: Antimicrobial activity against Aspergillus niger MTCC 281 at 50 ug/ml after 48 hrs by disc diffusion method; details: for zone of inhibition at 50 µg/mL: MTCC 281, 48 h, read-out: DIZ; outline: as §1
[17] = system: Aspergillus niger; experiment: Antimicrobial activity against Aspergillus niger MTCC 281 at 100 ug/ml after 48 hrs by disc diffusion method; details: for zone of inhibition at 100 µg/mL: MTCC 281, 48 h, read-out: DIZ; outline: as §1
[18] = system: Fusarium oxysporum; experiment: Antimicrobial activity against Fusarium oxysporum MTCC 284 at 100 ug/ml after 48 hrs by disc diffusion method; details: for zone of inhibition at 100 µg/mL: MTCC 284, 48 h, read-out: DIZ; outline: as §1
[19] = system: Fusarium oxysporum; experiment: Antimicrobial activity against Fusarium oxysporum MTCC 284 after 48 hrs by microdilution method; outline: as §2
[20] = system: Aspergillus niger; experiment: Antimicrobial activity against Aspergillus niger MTCC 281 after 48 hrs by microdilution method; outline: as §2
[21] = system: Bacillus cereus; experiment: Antimicrobial activity against Bacillus cereus MTCC 8372 at 100 ug/ml after 24 hrs by disc diffusion method; details: MTCC 8372, 24 h, read-out: DIZ; outline: as §1
[22] = system: Bacillus cereus; experiment: Antimicrobial activity against Bacillus cereus MTCC 8372 after 24 hrs by microdilution method; details: MTCC 8372, 24 h; outline: as §2
[23] = system: Escherichia coli; experiment: Antimicrobial activity against Escherichia coli MTCC 724 at 100 ug/ml after 24 hrs by disc diffusion method; details: MTCC 724, 24 h, read-out: DIZ; outline: as §1
[24] = system: Klebsiella pneumoniae; experiment: Antimicrobial activity against Klebsiella pneumoniae MTCC 3384 at 100 ug/ml after 24 hrs by disc diffusion method; details: MTCC 3384, 24 h, read-out: DIZ; outline: as §1

For Cc1c(-c2nnc(-c3ccccc3)o2)c(-c2ccc(Cl)cc2)nn1-c1ccccc1, the zone of inhibition at 100 µg/mL [1] was 10 mm, the MBC [2] was 250 µg/mL (≈ 606 µM) and the MIC [2] was 50 µg/mL (≈ 121 µM). The zone of inhibition at 50 µg/mL [3] was 14 mm, the zone of inhibition at 50 µg/mL [4] was 5 mm and the MFC ([5]; MTCC 156, 48 h) was 270 µg/mL (≈ 654 µM). It also gave an MIC ([5]; MTCC 156, 48 h) of 40 µg/mL (≈ 96.9 µM), a zone of inhibition at 50 µg/mL [6] of 6 mm and a zone of inhibition at 100 µg/mL [7] of 10 mm. The zone of inhibition at 50 µg/mL [8] was 6 mm, the zone of inhibition at 100 µg/mL [9] was 8 mm and the MBC [10] was 250 µg/mL (≈ 606 µM). The MIC [10] was 40 µg/mL (≈ 96.9 µM), the MFC ([11]; MTCC 873, 48 h) was 275 µg/mL (≈ 666 µM) and the MIC ([11]; MTCC 873, 48 h) was 50 µg/mL (≈ 121 µM). For the same molecule, the zone of inhibition at 50 µg/mL [12] was 5 mm, the MBC [13] was 250 µg/mL (≈ 606 µM) and the MIC [13] was 50 µg/mL (≈ 121 µM). For the same molecule, the zone of inhibition at 50 µg/mL [14] was 11 mm, the zone of inhibition at 50 µg/mL [15] was 5 mm and the zone of inhibition at 50 µg/mL [16] was 8 mm. It also gave a zone of inhibition at 100 µg/mL [17] of 10 mm, a zone of inhibition at 100 µg/mL [18] of 22 mm and an MFC ([19]; MTCC 284, 48 h) of 215 µg/mL (≈ 521 µM). It also gave an MIC ([19]; MTCC 284, 48 h) of 30 µg/mL (≈ 72.7 µM), an MFC ([20]; MTCC 281, 48 h) of 275 µg/mL (≈ 666 µM) and an MIC ([20]; MTCC 281, 48 h) of 50 µg/mL (≈ 121 µM). It also gave a zone of inhibition at 100 µg/mL [21] of 10 mm, an MBC [22] of 240 µg/mL (≈ 581 µM) and an MIC [22] of 40 µg/mL (≈ 96.9 µM). For the same molecule, the zone of inhibition at 100 µg/mL [23] was 18 mm and the zone of inhibition at 100 µg/mL [24] was 9 mm.

With Cc1c(C(=O)O)c(-c2ccccc2)nn1-c1ccccc1 the zone of inhibition at 100 µg/mL [1] was 8 mm, the MBC [2] was 240 µg/mL (≈ 862 µM) and the MIC [2] was 30 µg/mL (≈ 108 µM). For the same molecule, the zone of inhibition at 50 µg/mL [3] was 3 mm, the zone of inhibition at 50 µg/mL [4] was 2 mm and the MFC ([5]; MTCC 156, 48 h) was 270 µg/mL (≈ 970 µM). It also gave an MIC ([5]; MTCC 156, 48 h) of 45 µg/mL (≈ 162 µM), a zone of inhibition at 50 µg/mL [6] of 4 mm and a zone of inhibition at 100 µg/mL [7] of 8 mm. For the same molecule, the zone of inhibition at 50 µg/mL [8] was 5 mm, the zone of inhibition at 100 µg/mL [9] was 5 mm and the MBC [10] was 280 µg/mL (≈ 1010 µM). For the same molecule, the MIC [10] was 35 µg/mL (≈ 126 µM), the MFC ([11]; MTCC 873, 48 h) was 300 µg/mL (≈ 1080 µM) and the MIC ([11]; MTCC 873, 48 h) was 55 µg/mL (≈ 198 µM). For the same molecule, the zone of inhibition at 50 µg/mL [12] was 4 mm, the MBC [13] was 250 µg/mL (≈ 898 µM) and the MIC [13] was 40 µg/mL (≈ 144 µM). It also gave a zone of inhibition at 50 µg/mL [14] of 3 mm, a zone of inhibition at 50 µg/mL [15] of 6 mm and a zone of inhibition at 50 µg/mL [16] of 4 mm. For the same molecule, the zone of inhibition at 100 µg/mL [17] was 6 mm, the zone of inhibition at 100 µg/mL [18] was 5 mm and the MFC ([19]; MTCC 284, 48 h) was 295 µg/mL (≈ 1060 µM). It also gave an MIC ([19]; MTCC 284, 48 h) of 55 µg/mL (≈ 198 µM), an MFC ([20]; MTCC 281, 48 h) of 280 µg/mL (≈ 1010 µM) and an MIC ([20]; MTCC 281, 48 h) of 50 µg/mL (≈ 180 µM). The zone of inhibition at 100 µg/mL [21] was 8 mm, the MBC [22] was 250 µg/mL (≈ 898 µM) and the MIC [22] was 30 µg/mL (≈ 108 µM). The zone of inhibition at 100 µg/mL [23] was 8 mm and the zone of inhibition at 100 µg/mL [24] was 6 mm.

For NYSTATIN, the inhibition zone (IZ) [1] was 20 mm, the inhibition zone (IZ) [3] was 16 mm and the MFC [5] was 100 µg/mL. For the same molecule, the MIC [5] was 12 µg/mL, the inhibition zone (IZ) [8] was 16 mm and the inhibition zone (IZ) [9] was 28 mm. For the same molecule, the MFC [11] was 100 µg/mL, the MIC [11] was 8 µg/mL and the inhibition zone (IZ) [15] was 12 mm. It also gave an inhibition zone (IZ) [16] of 10 mm, an inhibition zone (IZ) [17] of 25 mm and an inhibition zone (IZ) [18] of 30 mm. For the same molecule, the MFC [19] was 100 µg/mL, the MIC [19] was 15 µg/mL and the MFC [20] was 100 µg/mL. It also gave an MIC [20] of 10 µg/mL.

CN(C)[C@@H]1C(O)=C(C(N)=O)C(=O)[C@@]2(O)C(O)=C3C(=O)c4c(O)cccc4[C@@](C)(O)[C@H]3C[C@@H]12 [TETRACYCLINE] gave an MBC [2] of 120 µg/mL (≈ 270 µM), an MIC [2] of 8 µg/mL (≈ 18 µM) and a zone of inhibition at 50 µg/mL [4] of 9 mm. The zone of inhibition at 50 µg/mL [6] was 10 mm, the zone of inhibition at 100 µg/mL [7] was 20 mm and the MBC [10] was 120 µg/mL (≈ 270 µM). It also gave an MIC [10] of 12 µg/mL (≈ 27 µM), a zone of inhibition at 50 µg/mL [12] of 12 mm and an MBC [13] of 120 µg/mL (≈ 270 µM). The MIC [13] was 10 µg/mL (≈ 22.5 µM), the zone of inhibition at 50 µg/mL [14] was 18 mm and the zone of inhibition at 100 µg/mL [21] was 21 mm. The MBC [22] was 120 µg/mL (≈ 270 µM), the MIC [22] was 4 µg/mL (≈ 9 µM) and the zone of inhibition at 100 µg/mL [23] was 30 mm. It also gave a zone of inhibition at 100 µg/mL [24] of 20 mm.
